Measurements taken from the EternaBench riboswitch data.

Experiments:
MS2 coat protein [1] = assay: apparent Kd, MS2 coat protein; higher = weaker binding; RNA-MaP array
Method in brief: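 Fluorescently labeled MS2 coat protein, from 1.5 nM to 3 μM, was incubated at room temperature with designed RNAs transcribed on an Illumina sequencing chip from sequenced DNA templates. Times ran from 0.8–1.5 h at the lowest concentrations to 10–20 min at the highest, in Tris-HCl pH 7.5 buffer with KCl, MgCl2, BSA, DTT, tRNA and Tween20, with or without input ligand. Each apparent Kd is the median of per-cluster binding-curve fits, and designs with fewer than 10 measured clusters were excluded.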

MS2 coat protein [2] = assay: apparent Kd, MS2 coat protein; higher = weaker binding; RNA-MaP array; FMN 200 µM where present
Method in brief: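 Stalled E. coli RNA polymerase produced the designs on Illumina sequencing-chip clusters. SNAP-549-labelled MS2 coat protein was added from 0.7 or 1.5 nM, doubling to 3 µM, without and then with constant ligand, in 100 mM Tris-HCl pH 7.5, 80 mM KCl, 4 mM MgCl2, BSA, DTT, yeast tRNA and Tween-20. The apparent Kd is the median of filtered per-cluster fits of green signal normalised to red-channel RNA signal and control-cluster median Fmax.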

[3] = designed as: OFF switch for flavin mononucleotide, no ligand
[4] = ligand present: flavin mononucleotide, designed as: OFF switch for flavin mononucleotide
[5] = designed as: ON switch for flavin mononucleotide, no ligand
[6] = ligand present: flavin mononucleotide, designed as: ON switch for flavin mononucleotide
[7] = designed as: OFF switch for theophylline, no ligand
[8] = ligand present: theophylline, designed as: OFF switch for theophylline
[9] = designed as: ON switch for tryptophan, no ligand
[10] = ligand present: tryptophan, designed as: ON switch for tryptophan
[11] = designed as: OFF switch for tryptophan, no ligand
[12] = ligand present: tryptophan, designed as: OFF switch for tryptophan

Sequence	apparent Kd (MS2 coat protein [1]; [3]) [nM]	apparent Kd (MS2 coat protein [1]; [4]) [nM]	also measured
CGACGCUUAGGAUAUUGGUACACCUACAUGAGGAUCACCCAUGUGACUCCUUUACAAGGGCAAGAAGGAAGUUGGU	110	221	
AGUUUGGGCGCAGGAUAUCUUCACAUGAGGAUCACCCAUGUCCAUAAGAUAUUUAUGUCAUUUGGAGAGAAGGGCGGUUGUAAU			apparent Kd (MS2 coat protein [1]; [5]): 55.1 nM; apparent Kd (MS2 coat protein [1]; [6]): 36.1 nM
ACAGGACUAGUAGGAUAUGCGCCGGUAGUACCCGCAGAAGGACUUUCACGGGUUAUUGUCACAUGAGGAUCACCCAUGUGAGGG	13.2	13	
AAAAGCAGGGUCAGGAUAUAGGGUUCACUGUUGGCCUAGAAGGGACAUGAGGAUCACCCAUGUAUAGUAGUGGG	347	262	
GUACUGUACAAGAAGGUUGAUUUGCAUCAAGAUCCGAUUUACAUGAGGAUCACCCAUGUUUUAUCAAAGGAUAUUGGUACAACG	11	66.8	
UGAUGAUGACAGGAUAUUAGCGUAAUGAAACUUUAAGAAGGGUCGACAUGAGGAUCACCCAUGUAUGAUCUCGA	5.5	5.38	
GCAGGACAUGAGGAUCACCCAUGUGAGGGCAGAGGAGGAUAUAACUACCACUAUUGAUCGUUAGAAGGCCUAGAGG			apparent Kd (MS2 coat protein [1]; [5]): 40 nM; apparent Kd (MS2 coat protein [1]; [6]): 26 nM
GGUAUGUCAGGAUAUUAAUGGUCAGUAACGGAACAGAGGAGUAAGAAGGGACAUGAGGAUCACCCAUGUAUUCG	17.1	16.4	
GAGUCGCGAGGAUAUGGAAUGGACUACAUGAGGAUCACCCAUGUCCUUUCCCUUGUUUGUCCAGAAGGCGCCAUCC	27	24.4	
CUGUUAAGUAAAGGAUAUCCUCCAACAGCUAGAGGAGAAGGUUACUCCUUAAUCCACAUGAGGAUCACCCAUGUUAGUGUAAGU			apparent Kd (MS2 coat protein [1]; [5]): 11.5 nM; apparent Kd (MS2 coat protein [1]; [6]): 10.1 nM
GUACAGGAAGGAUAUACCAGGUAAGUUAAGUUUUCACAUUGACAUGAGGAUCACCCAUGUAGAAGGUCCCUAUA	36.7	31.7	
CUGACGUAGGAAGAUAUCUGGAACAAGGAUACCAGUAAACCAACAUACCCUUGGCAGCCUAAAACAUGAGGAUCACCCAUGUAAU			apparent Kd (MS2 coat protein [1]; [7]): 12.4 nM; apparent Kd (MS2 coat protein [1]; [8]): 14.6 nM
AUAAUAGUAGGAUAUACAUGAGGAUCACCCAUGUGACCGCUCAAAGAUAGCGAUGCUCGUAGAAGGACUGUGGA	21.3	21.8	
CCAUGGUUGACGGCCGCCACUCAUUAGUCUUUGAGGUUGGCACAUGAGGAUCACCCAUGUCUGCAGAGGACCGGGUCUCGCCACA			apparent Kd (MS2 coat protein [1]; [9]): 44.3 nM; apparent Kd (MS2 coat protein [1]; [10]): 44.2 nM
UAAUAGAUUACGGCCGCCACUGAAGUGGACUUUAUGAGCAGGAUUCACAUGAGGAUCACCCAUGUCAGGACCGGGUACGUCCAUA			apparent Kd (MS2 coat protein [1]; [11]): 39.2 nM; apparent Kd (MS2 coat protein [1]; [12]): 45.4 nM
AGCGACAUGAGGAUCACCCAUGUGUUAGCUAAGCCUCUCAGCAGAAGGGAUGGUGUCCCAGAUGAUCAGGAUAUGCUGUUUUUG	32.2	23.9	
UUGUGUACUCGAGGAUAUAAUGGACUACAUGAGGAUCACCCAUGUAUACGCCCACAGAGCGUCUUUUAGAAGGCGACGCAUCAU			apparent Kd (MS2 coat protein [1]; [5]): 8.4 nM; apparent Kd (MS2 coat protein [1]; [6]): 7.85 nM
AACCGGCAAGGAUAUACAUGAGGAUCACCCAUGUACGACGCGCUGGCUACGUUUUUAUGUAGAAGGUGCCGACC	6.19	6.26	
AUUCGAACGGUCAGGAUAUGCGGAAAGACAUCGCAGCAGAAGGGACAUGAGGAUCACCCAUGUAAAGGGCACAA	36.1	182	
GCUUUGCUGUGGUCCCUGAUACAUGAGGAUCACCCAUGUGAGAAGGAUAUUCAGAAUGGUCUCCCGAAGAAGGUCUGCACCUGG	15.4	11.3	
CUUAUCAUAGGAUAUACAUGAGGAUCACCCAUGUAGUAGCAUAUAUAUAGUUUCCCAAGUAGAAGGAUGUACAC	9.43	7.9	
AAAGAACAUGAGGAUCACCCAUGUCAGGAUAUACAAAGACGUAGCAAAGCGGACUCAAGAAGAAGGGACAAGGA	12.8	10.1	
AAUACACUUGAGAAGGCCCAAACAUGAGGAUCACCCAUGUGACAUGUAAUCGCCGCGAAUGGAAGGGAGGAUAUCAGAAUCCAC			apparent Kd (MS2 coat protein [1]; [5]): 16.2 nM; apparent Kd (MS2 coat protein [1]; [6]): 17.5 nM
UUCCUCAGCAGGGUAACAUGAGGAUCACCCAUGUCGGAGAGCGAGGAUAUCUCGUGAAGCUCAUAAGAGAAGGCGCACAACUAG	18.2	17.2	
CUGAACUAAGGAUAUACGGCCCUCAAUUAUAAUUCUGUGAAACAUGAGGAUCACCCAUGUAGAAGGUAGUCGAC	14.1	18.1	
CCGAACACUUAGAAGGAUUUAAUCUAUAAUUGAAUAGGAUAUAAGGCCUUACGUGCGAAUGAACACAUGAGGAUCACCCAUGUA	15.1	12.6	

Sequence	apparent Kd (MS2 coat protein [1]; [3]) [nM]	apparent Kd (MS2 coat protein [1]; [4]) [nM]	also measured
AAUGAUGCGAUCUACAGUCGAGGAUUCGAUACCAGCAACGGGCGUUGCCCUUGGCAGCGAGCUACAUGAGGAUCACCCAUGUUAC			apparent Kd (MS2 coat protein [1]; [7]): 19.9 nM; apparent Kd (MS2 coat protein [1]; [8]): 34.7 nM
UUAUACGCGAAAGGAUAUCUGAGAGUGGGAUCGUGGACAUGAGGAUCACCCAUGUGGAGAGAGGGAGAGAAGGUUCGGGUAUUC	31.7	29.5	
CUUCAACAUGAGGAUCACCCAUGUAGUGAUACCAGUCACUCAUACGACCCUUGGCAGCACAUUUUCUGUCGGCAUGUAGACGAUC			apparent Kd (MS2 coat protein [1]; designed as: ON switch for theophylline, no ligand): 121 nM; apparent Kd (MS2 coat protein [1]; ligand present: theophylline, designed as: ON switch for theophylline): 59.9 nM
CAGGAGCUAGAGAAGGAGGUUACGCCCACGGACCUAGGAUAUCUGUUCUGAGUUACAUGAGGAUCACCCAUGUGUCCGCGGUGG	53.9	33	
UACCGGGCGAUAGGAUAUAUCAGUUACUUCACAUGAGGAUCACCCAUGUUACCCGUGGAAAGUUGAUAGAAGGAUCCAGCUCCA	44.8	41.2	
CACCCAACUAUACAUGAGGAUCACCCAUGUUGAAAGUGCAACAGAAGGCCCUACUAAUAUAGGAGGGAGGAUAUGUGAACCGAA			apparent Kd (MS2 coat protein [1]; [5]): 62.5 nM; apparent Kd (MS2 coat protein [1]; [6]): 11.4 nM
UCGUUGGCACAGAAGGGACUCUCGAAGCAUGUGUCAGGAUAUGUGCGCUACAUGAGGAUCACCCAUGUCAAGACCUGGUUAGCA	29.4	18.8	
CACAGGUCAGUAGGAUAUGCUACAUGAGGAUCACCCAUGUGGUGGUAUAUGCGUCUAGGCGCAAAGCAGAAGGACUUCCAGGUG	42	146	
AUAAAUUUUACACGUUGCUACAUGAGGAUCACCCAUGUGUGGAGAAGGGAUCUGCCUACAAGGAAUCAGGAUAUCCAACUGUUC			apparent Kd (MS2 coat protein [1]; [5]): 32.9 nM; apparent Kd (MS2 coat protein [1]; [6]): 51.6 nM
AUACAGCUAGGAUAUCCGAUAGUAUACAUGAGGAUCACCCAUGUCCUGACGGCCGACCAUGGAGAAGGAGCAGAUA	42.2	31.9	
GCCAUAAAAGAGAAGGGCGGCCACCUACGAACCGCAGGAUAUCUUUGCUUUCCUCGGACAUGAGGAUCACCCAUGUGGCCAAUA	97.3	160	
AGAAGACAUGAGGAUCACCCAUGUGAGGAUAUUACACUAGAAAACAGCCGCGUCUCGGUAAGAAGGCACUAUGG	33.9	36.6	
GCGAACGGACCGUUGCCUUCCUGUGUGCGGCGAGGACCGGUACGGCCGCCACUCGACUGCGUACAUGAGGAUCACCCAUGUUAGA			apparent Kd (MS2 coat protein [1]; [11]): 26.5 nM; apparent Kd (MS2 coat protein [1]; [12]): 66.3 nM
UGCUUAAGACAGAAGGGCGUUCCGGAUGGUACCGCAGGAUAUGUCAACAUGAGGAUCACCCAUGUUACUAGCUAUGUUUCAAUU			apparent Kd (MS2 coat protein [1]; [5]): 9.97 nM; apparent Kd (MS2 coat protein [1]; [6]): 6.09 nM
CUACGCAUAGGAUAUGCCUACUGGGACAUGAGGAUCACCCAUGUGUUAUUAUCAGCUCCGGCAGAAGGAUGGUACU	29.1	11.8	
AUUGUGAUAGCAGGAUAUUGUAUUGGUACAUGAGGAUCACCCAUGUUAAAAUCCUCUUGAUUUAGCAAGAAGGGCUCCAUGGCA	21.8	18.3	
AUCGCGACAGGAUAUACAUGAGGAUCACCCAUGUUGAUGAGCGAGCAUCGGACUGAGAGUAGAAGGGUCGGCUC	9.26	9.04	
ACAUGAGGAUCACCCAUGUUAAAAGAAGAUAGCAUAUUGGGUAGAAGGUCACAUUUCCAUUAAGUGAAGGAUAUACCAUGAUUC			apparent Kd (MS2 coat protein [1]; [5]): 12.6 nM; apparent Kd (MS2 coat protein [1]; [6]): 7.04 nM
CUACGGACGGAAGGAUAUAUACGGGUGCCCAGUAUAGAAGGUCCAUACAUGAGGAUCACCCAUGUCAUUAAACCUACGGAGGAG			apparent Kd (MS2 coat protein [1]; [5]): 145 nM; apparent Kd (MS2 coat protein [1]; [6]): 80.6 nM
UUAGACCUGCGAGGAUAUUCCAGACUAACUGAGGAAGAAGGCGCUAGAACAUGAGGAUCACCCAUGUAACAGGGAACACUUCGU	9.82	26.3	
GAAAUCAGAGGAUAUCAGUCAUGUCACAUGAGGAUCACCCAUGUUUGUGUUUUGGUAGAUUGAGAAGGCUGCGACC	16.6	9.66	
GACAGACAUGAGGAUCACCCAUGUGAUACAGGCGUAGGAUAUUCGUGAGGAUACAGAAAAGAAGAAGGACGGGAAG			apparent Kd (MS2 coat protein [1]; [5]): 40.3 nM; apparent Kd (MS2 coat protein [1]; [6]): 38 nM
CCUGACAUGAGGAUCACCCAUGUGUGAGCACGAGGACCGGUACGGCCGCCACUCGCGUUGCCGGCCGGACUAUCUGGCGAAGUCA			apparent Kd (MS2 coat protein [1]; [9]): 32.9 nM; apparent Kd (MS2 coat protein [1]; [10]): 35.1 nM
CGGACCUGAGAGAAGGGCAGCCGACAUGAGGAUCACCCAUGUAAUCGAGGACCAUCCUCAUUUUUGCAGGAUAUCUAUUGUUAU	35.4	37.3	
UCAUAUAUACAAGGAUAUCAAUGAUUUAUAGAUCCUACAUGAGGAUCACCCAUGUUUUUAUAUUUUGAGAAGGUGUAAUGUCUU			apparent Kd (MS2 coat protein [2]; [5]): 218 nM; apparent Kd (MS2 coat protein [2]; [6]): 254 nM
AGCUGUGGCCGAGGAUAUCUAUCUCAAAUAACCGAAAUAUAAUCGGACAUGAGGAUCACCCAUGUAGAGAAGGCGGUCUCAGCA			apparent Kd (MS2 coat protein [2]; [3]): 14.5 nM; apparent Kd (MS2 coat protein [2]; [4]): 26.1 nM
